In the EternaBench riboswitch data:

Tested on: MS2 coat protein
Experiment: apparent Kd, MS2 coat protein; higher = weaker binding; RNA-MaP array; FMN 200 µM where present
In short: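 Green signal was scaled to red-channel RNA signal and control-cluster median Fmax, and the apparent Kd was taken as the median of filtered per-cluster binding-curve fits. The binding series used SNAP-549-labelled MS2 coat protein from 0.7 or 1.5 nM, doubling to 3 µM, on designs transcribed by stalled E. coli RNA polymerase on Illumina sequencing-chip clusters. Each series ran without and then with constant ligand in 100 mM Tris-HCl pH 7.5, 80 mM KCl, 4 mM MgCl2, BSA, DTT, yeast tRNA and Tween-20.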

[1] = designed as: ON switch for flavin mononucleotide, no ligand
[2] = ligand present: flavin mononucleotide, designed as: ON switch for flavin mononucleotide
[3] = designed as: OFF switch for flavin mononucleotide, no ligand
[4] = ligand present: flavin mononucleotide, designed as: OFF switch for flavin mononucleotide

Sequence | apparent Kd [1] [nM] | apparent Kd [2] [nM] | apparent Kd [3] [nM] | apparent Kd [4] [nM]
GUGCCUUGGGAGAAGGUUAUAUGCAAAGCAUUUAAAGGAUAUUCAUACCGGAAACGGACAUGAGGAUCACCCAUGUGGCACAAA | 1280 | 128 |  | 
UCGCGGGAGCAGAAGGGAUAGGCCUAUUGUCGUGGAGUCUAAACUUAACAUGAGGAUCACCCAUGUCAGGAUAUGCCCACGCGA |  |  | 9.89 | 10.5
CCCACGAAAGUCGAACGAUGAUGGAGAAGGAGUAUAACAUGACAUGAGGAUCACCCAUGUGCCAACUAGGAUAUCCAUCAUGGG |  |  | 9.72 | 8.55
UUGUUGUGAGGAUAUCCAAUAUAUGACAUGAGGAUCACCCAUGUUUCCACUCGUACCUCCGGAGAAGGCACUUAGU |  |  | 29.2 | 27.9
GUAGCAUACAGAGGAUAUUCAAAACCGGAAACGGACAUGAGGAUCACCCAUGUGGCGAAAGCCAGGGAGAAGGCUGAAUGCUAC | 32.8 | 14.8 |  | 
CGUGUUUAUGUGAGGAUAUUAUCAAGCUGAUUGUGUAAGAAGGCACAUGAGGAUCACCCAUGUGGCGAUUCCGC |  |  | 34.2 | 215
UCUAGACAUGAGGAUCACCCAUGUCGAUAUGGCGCAGGAUAUCGGUACUCAUAGAGUACGCGAGAAGGGUGACUUC | 343 | 48.4 |  | 
GGCUGGUAGCUAGGAUAUGGGCGGUCACAUGAGGAUCACCCAUGUCAACAUCAAAACCAGAUUAACCAGAAGGAGCUGCGGGUU | 36 | 37.8 |  | 
CAGUACUGAGGAUAUACAUGAGGAUCACCCAUGUGUCCUAGCUAGGAAACUAGCAUUAGUAGAAGGCAGUACUG |  |  | 18.9 | 300
UUACUUCAUGAGAAGGACAUGAGGAUCACCCAUGUAGGAUAUCGUGGGAGACUGGUAUUGAAUCUUCGGAUUCAAUACCUGUCU | 59.7 | 9.3 |  | 
GCGUCAGGAGGAUAUACAUGAGGAUCACCCAUGUAACACGGGAUCGUCGUUUAGUAGAGUAGAAGGCCUAUUGU |  |  | 64.1 | 106
AUUAUGACCGAGUUAUAGUUCCAAACAUGAGGAUCACCCAUGUAGGAUAUCAGCACGAUAAGUGCUGAGAAGGACAUCUCGGUC |  |  | 14.9 | 16.1
ACUAUACGAGGAUAUACUGACGGGCCUCAGGCAUCCAUCAGACAUGAGGAUCACCCAUGUAGAAGGCGUAUACU |  |  | 56.1 | 158
GGAUAGGACAGAGGAUAUACGUGCUAUAGAUACUAGCAAAAUUUCCUCACAUGAGGAUCACCCAUGUAGAAGGCUGUCCUAUCG |  |  | 16.8 | 354
AUCGUGUUAGGAUAUGCAUGUCGCUGGGUAGCUAGCGAUAGGCAGAAGGAACAUGAGGAUCACCCAUGUUCGGG |  |  | 158 | 78
UAUUGAUAAUAUUUUAACAUGAGGAUCACCCAUGUCGCUAGACAGGAUAUAUUUUAUUUGUUUAAGUAGAAGGGUCGCAGAUUU | 150 | 130 |  | 
GCAUGUGUAUAAGGAUAUGCAUCACUGAGAAAUUUAGUGAGGAAGAUCACAUGAGGAUCACCCAUGUAGAAGGUAUACACGUGC |  |  | 7.32 | 52.3
AACAUGUCAGGAUAUGCAAAAGGAGACUGACACGCGAGUGAGCAGAAGGGACAUGAGGAUCACCCAUGUUCAAA |  |  | 18.3 | 16
AUCAGCUCGUCAGGAUAUACGACACUGCGUCAGCAGUGUGGUAAGAUCACAUGAGGAUCACCCAUGUAGAAGGGACGAGCUGAU |  |  | 6.87 | 28.1
GUGCGUGGCUAGGAUAUUGUGGAGUUUAGUCAGCGAGAAGGUGCCACAUGAGGAUCACCCAUGUGGUGUUGCUC |  |  | 19.8 | 21.7
CCAACGUACAAUUUAGAUCUACAUGAGGAUCACCCAUGUACGGAGGAUAUCAGCUCGUUUAGAGCUGAGAAGGCCGAAUUAAUU | 342 | 77.4 |  | 
GUAGCAUACCGAGGAUAUUCAGGGCGUGGAUAAACAUGAGGAUCACCCAUGUGGCGAAAGCCUAGGGAGAAGGCGGAAUGCUAC | 21.5 | 16.3 |  | 
CGAGAUACGCUCGUCCGAAAGGAACAUGAGGAUCACCCAUGUAGAAGGCGAUCCGCAACUCGGAUUGAGGAUAUAUACUGCAGA |  |  | 139 | 91.2
GGGCCCGGAGGAUAUACAUGAGGAUCACCCAUGUAUCUGGGUCUUAUUGGGCUCGGGUGUAGAAGGCCGGGCCC |  |  | 11.8 | 13.8

Sequence | apparent Kd [1] [nM] | apparent Kd [2] [nM] | apparent Kd [3] [nM] | apparent Kd [4] [nM]
CAGGUCUGAGGAUAUCCAUCUUCAUACAUGAGGAUCACCCAUGUUUCCCUCUGGGUUUUCGGAGAAGGCAGUUUUU |  |  | 358 | 293
UGUUUGGGAGGAUAUCCAAUAUAUGACAUGAGGAUCACCCAUGUUUCCACUCGUACCUCCGGAGAAGGCCCUGCGU |  |  | 24.7 | 22
UGAUAGGACAGAGGAUAUACAGAUAGGAUCUACUAUCAAACAGUCCUUACAUGAGGAUCACCCAUGUAGAAGGCUGUCCUAUCU |  |  | 19.8 | 85.8
CGGCGCUGUCGAGAGGAUAUGCGGUGACGGACAUGAGGAUCACCCAUGUUAGCGAUAGCGUUACGGUAGAAGGCUCUACAGUCGC | 76.8 | 15.4 |  | 
CGCUGAGCGGUGAGGAUAUCGUGUUCGAAAGAACGUGAGAAGGCACAUGAGGAUCACCCAUGUGAUCCUCAUCG |  |  | 17.1 | 28.1
UGAGCCUCGUGAGGAUAUACAUGAGGAUCACCCAUGUAAAUGAAAGAUAGCUCGAAACGAGCAAAGUAGAAGGCACGAGGCUCA |  |  | 17.1 | 27.1
AAGAAGUCAGGAUAUCCUGCUCGUCACUUGCGUGAUGAGUAGGAGAAGGGACAUGAGGAUCACCCAUGUAAAGC |  |  | 46.4 | 43.1
GAUCCUUCUGUUAGGAUAUGCUACGGGCUUCCGCAGCAGAAGGAACAUGAGGAUCACCCAUGUCAAAUAAAAUC |  |  | 37.1 | 168
AAAACAUGAGGAUCACCCAUGUAAAGAACGCUUAAUAGAUCUGAGGAUAUACUAGAAUUUAGGUAGUAGAAGGCAGUGGGUACA | 46.6 | 30.7 |  | 
UAGGACGAACAGUGCCGUGGAACGAAGGAUAUACAGGGACGUCGGCUCACAUGAGGAUCACCCAUGUAGAAGGUCGACACGCGC |  |  | 8.91 | 48.3
GGUACCAUCGCAGGAUAUGCUAGGGUUUCCUUAGCAGAAGGGUGAUAACAUGAGGAUCACCCAUGUGGUACCGGGCGUGAGCCC | 95 | 1160 |  | 
GUGUACAUCGGAGGAUAUCAUGUAAAUACAUGAGGAUCACCCAUGUCGAUGGAGACAUCGGAGAUUGAGAAGGCCGAUGUACCG | 169 | 9.35 |  | 
AAUAACAGAGGAUAUACUAUUUUAUGUGUUUGUUGUUUUAAACAUGAGGAUCACCCAUGUAGAAGGCUGAAUGA |  |  | 22.8 | 27.6
AAUGGCUGGUGAACUUGGUCACAUGAGGAUCACCCAUGUUAUGAGGAUAUCGCUGCACAUUGACGUGAGAAGGCAUAGCAAGCC |  |  | 132 | 453
GGUGUGUUAGGAUAUCGCGGCGGCGGCGUUUGUUGUUGUUGUGAGAAGGAACAUGAGGAUCACCCAUGUGCGCC |  |  | 27.3 | 75.5
GUCCUUAACAAGGAUAUCGGGCGGGUUUUUGUUUGAGAAGGUGUGACAUGAGGAUCACCCAUGUGGCGCGUGGG |  |  | 355 | 383
CUACCGCGUGUGAGGAUAUUAUCACGUUACGGCGCUAAGAAGGUACAUGAGGAUCACCCAUGUCUCAACGGGUG |  |  | 447 | 546
GUUUUUCCUCAUGUACAUGAGGAACAUGAGGAUCACCCAUGUAGAAGGAUUUCCCUUAAAUUAAGAUAGGAUAUACAUAUAUUU |  |  | 102 | 59.3
UUGGGUUUGCGAGGAUAUCGUUUGUGAUUUGAUCGAGAAGGCGCUAUUUAAAUUAUUUUAACAUUACAUGAGGAUCACCCAUGU | 19.1 | 17.2 |  | 
UUUGAAUAAGUGAGGAUAUACUGUUAGUAAUGAUUGUAGAAGGUACAUGAGGAUCACCCAUGUUUAUUAUUUAU |  |  | 21.8 | 18.3
UUUUCAUCAUCAGGAUAUUAACGUGGGCUACUUUAAGAAGGGAUAGUGGGAGAGCACGUGAAACAUGAGGAUCACCCAUGUUGU | 12.2 | 9.73 |  | 
CCCUCAAGCGAGGAUAUAAAUGCGCAUUCGCGGUUAGAAGGCGCUACAUGAGGAUCACCCAUGUAAUAAAAUGG |  |  | 68.2 | 86.4
GGAUCGAAUGUGAGGAUAUGCUGGUCCUUGGAUCAGCAGAAGGCACAUGAGGAUCACCCAUGUGGUAACGGUCC |  |  |  | 554
CUCGUUAUGUUAGGAUAUGAUGCAUCCCGAUAAUCAGAAGGAACAUGAGGAUCACCCAUGUGACAUUUGGUGAAAACAAGCCAA |  |  | 6.35 | 7.87
